Each block holds one compound with its values, some of them ahead of it. Active and inactive are the calls of the source. The calls are words filed in the database; no cut-off is given here.
Assays:
[1] = biological target: T1, Pyruvate kinase PKM (Homo sapiens, UniProt P14618); assay: Binding affinity to PKM2 in human HL60 cells at 20 uM after overnight incubation in presence of 200 to 400 uM MCL by silver staining-based streptavidin-agarose pull-down assay; format: cell-based
Procedure, shortened: (§1)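 HL60 lysate incubated overnight at 4 °C with biotinylated probe, with or without excess free parent compound for competition. Pull-down on streptavidin-agarose, then SDS-PAGE with silver staining, or Western blot with anti-PKM2. Repeated at least three times.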
Target sequence in this assay (P14618 2-531 limits assumed): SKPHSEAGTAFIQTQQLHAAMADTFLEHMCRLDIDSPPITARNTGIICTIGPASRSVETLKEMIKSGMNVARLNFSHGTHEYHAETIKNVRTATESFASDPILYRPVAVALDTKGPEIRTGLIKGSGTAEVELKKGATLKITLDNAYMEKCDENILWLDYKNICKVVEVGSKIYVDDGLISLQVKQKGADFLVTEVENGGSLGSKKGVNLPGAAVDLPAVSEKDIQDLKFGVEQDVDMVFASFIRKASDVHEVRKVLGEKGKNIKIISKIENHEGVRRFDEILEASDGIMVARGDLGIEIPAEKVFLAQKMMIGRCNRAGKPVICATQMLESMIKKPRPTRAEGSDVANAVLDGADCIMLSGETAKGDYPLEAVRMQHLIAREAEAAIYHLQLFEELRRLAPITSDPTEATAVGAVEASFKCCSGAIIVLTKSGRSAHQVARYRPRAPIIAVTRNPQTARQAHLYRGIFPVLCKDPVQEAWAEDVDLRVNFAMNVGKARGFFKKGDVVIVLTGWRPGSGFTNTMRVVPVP

[2] = biological target: T1, Pyruvate kinase PKM; assay: Binding affinity to recombinant human PKM2 expressed in Escherichia coli BL21 after overnight incubation by Western blot method
Procedure, shortened: (§2)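 Recombinant PKM1 or PKM2 incubated overnight at 4 °C with biotinylated probe. Biotin adduct detected by Western blot with streptavidin-HRP; loading checked by anti-PKM1/PKM2 blot. Repeated at least three times.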
Target sequence in this assay (P14618 2-531 limits assumed): as above

[3] = biological target: T1, Pyruvate kinase PKM; assay: Irreversible binding affinity to recombinant human PKM2 expressed in Escherichia coli BL21 at 20 uM incubated for 2 to 150 mins
Procedure, shortened: (§3)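 PKM2 (0.25 μM) incubated with biotinylated probe (20 μM, and other concentrations) for varying times. Time-dependent binding curves fitted for observed rate constants (Kobs) at each concentration. Kobs plotted against concentration to derive kact and Ki under an irreversible-binding model.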
Target sequence in this assay (P14618 2-531 limits assumed): as above

[4] = tested on: Pyruvate kinase PKM (Homo sapiens), P14618 [C424S]; assay: Binding affinity to recombinant human PKM2 C424S mutant expressed in Escherichia coli BL21 after 60 mins by Western blot method
[5] = biological target: T1, Pyruvate kinase PKM; assay: Binding affinity to recombinant human PKM1 expressed in Escherichia coli BL21 after overnight incubation by Western blot method; procedure, shortened: as §2
Target sequence in this assay (P14618 2-531 limits assumed): as above

[6] = biological target: T1, Pyruvate kinase PKM; assay: Binding affinity to recombinant human PKM2 at C424 residue expressed in Escherichia coli BL21 after 60 mins by Western blot method
Target sequence in this assay (P14618 2-531 limits assumed): as above

[7] = biological target: T1, Pyruvate kinase PKM; assay: Irreversible binding affinity to recombinant human PKM2 expressed in Escherichia coli BL21; procedure, shortened: as §3
[8] = biological target: T1, Pyruvate kinase PKM; assay: Binding affinity to PKM2 in human HL60 cells at 20 uM after overnight incubation by silver staining-based streptavidin-agarose pull-down assay; format: cell-based; procedure, shortened: as §1
Target sequence in this assay (P14618 2-531 limits assumed): as above

[9] = biological target: T1, Pyruvate kinase PKM; assay: Irreversible binding affinity to recombinant human PKM2 expressed in Escherichia coli BL21 assessed as ratio of Kact to Ki; procedure, shortened: as §3
[10] = biological target: T1, Pyruvate kinase PKM; assay: Binding affinity to PKM2 in human HL60 cells at 20 uM after overnight incubation by Western blot method; format: cell-based; procedure, shortened: as §1
[11] = tested on: HL-60; assay: Antiproliferative activity against human HL60 cells at 5 to 20 uM after 24 hrs in presence of shControl by MTT assay; format: functional, cell-based
Procedure, shortened: (§4)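 HL60 transduced with lentiviral shPKM2 or shControl (5 μg/mL Polybrene), selected 72 h in 1 μg/mL puromycin. Stable lines treated with compound or DMSO for 24 h, then viability assayed.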

[12] = tested on: HL-60; assay: Effect on PKM2 levels in human HL60 cells at 2.5 to 10 uM after 20 hrs by Western blot method; format: functional, cell-based
[13] = tested on: HL-60; assay: Antiproliferative activity against human HL60 cells at 5 to 20 uM after 24 hrs in presence of shPKM2 by MTT assay; format: functional, cell-based; procedure, shortened: as §4
[14] = tested on: HL-60; assay: Antitumor activity against human HL60 cells xenografted in zebrafish embryo assessed as inhibition of cell migration at 200 ug/ml measured after 3 days of incubation by CM-Dil staining-based microscopic method relative to control; format: functional
Procedure, shortened: (§5)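 HL60 cells labelled with CM-Dil; about 300 cells injected into yolk sac of embryos at 2 dpf. Embryos kept in compound (1, 3, 10 μg/mL), cytarabine 200 μg/mL or saline for 3 days. Embryos showing dissemination counted by microscopy, 15 larvae per group. Average ± SD of three independent assays; unpaired Student's t test.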

[15] = tested on: HL-60; assay: Antitumor activity against human HL60 cells xenografted in zebrafish embryo assessed as inhibition of cell proliferation at 200 ug/ml measured after 3 days of incubation by CM-Dil staining-based microscopic method relative to control; format: functional; procedure, shortened: as §5
[16] = tested on: SH-SY5Y; assay: Antiproliferative activity against human SH-SY5Y cells after 48 hrs by MTT assay; format: functional, cell-based
Procedure, shortened: (§6)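 Cells exposed to a range of concentrations for 48 h; proliferation by MTT. Mean ± SEM of six independent experiments. Resistant lines (HL-60/ADR, K562/ADR) held in ADR (printed as 1 μmol/mL) for 10–28 days, then 10 days drug-free before use. SW1990 and SH-SY5Y in DMEM + 10% FBS; leukemia lines in medium with 12% FBS. Vehicle 0.1% DMSO.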

[17] = tested on: K562/Adr; assay: Antiproliferative activity against human K562/ADR cells after 48 hrs by MTT assay; format: functional, cell-based; procedure, shortened: as §6
[18] = tested on: HL60/ADR; assay: Antiproliferative activity against human HL60/ADR cells after 48 hrs by MTT assay; format: functional, cell-based; procedure, shortened: as §6
[19] = tested on: HL-60; assay: Antitumor activity against human HL60 cells xenografted in zebrafish embryo assessed as inhibition of cell proliferation at 10 ug/ml measured after 3 days of incubation by CM-Dil staining-based microscopic method relative to control; format: functional; procedure, shortened: as §5
[20] = species on record: Homo sapiens; assay: (§7) Antiproliferative activity against human K562/G cells after 48 hrs by MTT assay; format: functional, cell-based; procedure, shortened: as §6
[21] = as §7; format: functional, cell-based; details: K562, 48 h; procedure, shortened: as §6
[22] = Toxicity in zebrafish embryo xenografted with human HL60 cells assessed as mortality at 20 ug/ml relative to control; format: organism-based, Danio rerio; details: read-out: Activity
Procedure, shortened: (§8)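 Zebrafish embryos at 2 dpf were injected in the yolk sac with about 300 HL60 cells prelabelled with CM-Dil. Nine injected groups were then exposed to drug at a range of dosages for 3 days, with saline as the negative control. Survival and mortality were scored against the control group, and treated versus control animals were compared by Kaplan–Meier analysis.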

[23] = Toxicity in zebrafish embryo xenografted with human HL60 cells assessed as survival rate at <= 10 ug/ml treated for 3 days relative to control; format: organism-based, Danio rerio; procedure, shortened: as §8
[24] = tested on: K562; assay: Antiproliferative activity against human K562 cells after 48 hrs by MTT assay; format: functional, cell-based; procedure, shortened: as §6
[25] = tested on: HL-60; assay: Antitumor activity against human HL60 cells xenografted in zebrafish embryo assessed as decrease in cell dissemination measured after 3 days of incubation by CM-Dil staining-based microscopic method; format: functional; procedure, shortened: as §5
[26] = tested on: SW1990; assay: Antiproliferative activity against human SW1990 cells after 48 hrs by MTT assay; format: functional, cell-based; procedure, shortened: as §6
[27] = tested on: HL-60; assay: Antitumor activity against human HL60 cells xenografted in zebrafish embryo assessed as inhibition of cell migration at 10 ug/ml measured after 3 days of incubation by CM-Dil staining-based microscopic method relative to control; format: functional; procedure, shortened: as §5
[28] = tested on: HL-60; assay: Antiproliferative activity against human HL60 cells after 48 hrs by MTT assay; format: functional, cell-based; procedure, shortened: as §6

Sequence of Pyruvate kinase PKM (Homo sapiens), P14618 [C424S] (P14618 whole entry C424S): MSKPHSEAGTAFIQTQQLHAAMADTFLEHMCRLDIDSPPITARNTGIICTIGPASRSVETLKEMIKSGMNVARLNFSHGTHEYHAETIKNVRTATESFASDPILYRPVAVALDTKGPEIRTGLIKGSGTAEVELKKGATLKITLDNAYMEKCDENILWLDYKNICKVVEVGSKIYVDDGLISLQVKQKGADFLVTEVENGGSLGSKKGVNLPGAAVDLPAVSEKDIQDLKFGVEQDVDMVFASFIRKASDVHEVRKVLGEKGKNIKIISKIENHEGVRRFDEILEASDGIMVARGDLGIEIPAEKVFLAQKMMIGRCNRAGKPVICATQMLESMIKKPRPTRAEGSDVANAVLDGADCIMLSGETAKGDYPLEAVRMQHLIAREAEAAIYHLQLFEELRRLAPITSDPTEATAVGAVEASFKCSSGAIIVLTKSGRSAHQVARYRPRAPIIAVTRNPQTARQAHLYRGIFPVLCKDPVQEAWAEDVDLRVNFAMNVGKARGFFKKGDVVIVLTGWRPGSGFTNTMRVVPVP

Activity [1]: inactive
Activity [2]: Active
K [3]: 0.033 min⁻¹
Activity ([3]; TDE = time-dependent effect): Tde
Activity [4]: inactive
Activity [5]: inactive
Activity [6]: Active
Kact [7]: 0.031 min⁻¹
Ki [7]: 0.05 µM
Activity [8]: Active
Ratio [9]: 1.03 ×10⁴ /M/s
Activity [10]: Active
SMILES: C=C1C(=O)O[C@H]2[C@H]1CCC(C)=C1CC[C@@](C)(OC(=O)CCCc3cn(CCOCCOCCOCCNC(=O)CCCC[C@H]4SC[C@H]5NC(=O)N[C@H]54)nn3)[C@@H]12

SMILES: C=C1C(=O)O[C@H]2[C@H]1CCC(C)=C1CC[C@@](C)(O)[C@@H]12
Activity [11]: Active
Activity [12]: inactive
Activity [13]: inactive

SMILES: Nc1ccn([C@@H]2O[C@H](CO)[C@@H](O)[C@@H]2O)c(=O)n1 [CYTARABINE]
inhibition (INH) [14]: 44.04%
inhibition (INH) [15]: 43.28%

Activity [8]: inactive
SMILES: CC1=C2CC[C@@](C)(OC(=O)CCCc3cn(CCOCCOCCOCCNC(=O)CCCC[C@H]4SC[C@H]5NC(=O)N[C@H]54)nn3)[C@@H]2[C@H]2OC(=O)[C@@H](C)[C@@H]2CC1

SMILES: CC1=C2CC[C@@](C)(O)[C@@H]2[C@H]2OC(=O)[C@@H](CN(C)C)[C@@H]2CC1.O=C(O)/C=C/C(=O)O
Activity [16]: Dose-dependent effect
IC50 [16]: 3.9 to 16.2 µM
IC90 [16]: 16.4 to 54.1 µM
Activity [17]: Dose-dependent effect
IC50 [17]: 3.9 to 16.2 µM
IC90 [17]: 16.4 to 54.1 µM
Activity [18]: Dose-dependent effect
IC50 [18]: 3.9 to 16.2 µM
IC90 [18]: 16.4 to 54.1 µM
inhibition (INH) [19]: 56.44%
Activity [20]: Dose-dependent effect
IC50 [21]: 3.9 to 16.2 µM
IC90 [21]: 16.4 to 54.1 µM
mortality at 20 ug/ml [22]: 80%
survival at 72 h [23]: 100%
Activity [24]: Dose-dependent effect
IC50 ([24]; K562, 48 h): 3.9 to 16.2 µM
IC90 ([24]; K562, 48 h): 16.4 to 54.1 µM
Activity [25]: Dose-dependent effect
Activity [26]: Dose-dependent effect
IC50 ([26]; SW1990, 48 h): 3.9 to 16.2 µM
IC90 ([26]; SW1990, 48 h): 16.4 to 54.1 µM
inhibition (INH) [27]: 58.1%
Activity [28]: Dose-dependent effect
IC50 ([28]; HL-60, 48 h): 3.9 to 16.2 µM
IC90 ([28]; HL-60, 48 h): 16.4 to 54.1 µM

Source: ChEMBL document CHEMBL4184316 (J Med Chem, 2018)
